From ChEMBL document CHEMBL4177551, “Bioactive Triterpenoids from the Twigs of Chaenomeles sinensis” (J Nat Prod, 2017)

Assays:
BV-2 = assay: Anti-inflammatory in mouse BV2 cells assessed as inhibition of LPS-induced nitric oxide production pre-incubated before LPS challenge for 24 hrs by Griess reagent based assay; assay type: functional, cell-based
In short: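 BV2 microglia seeded at 4 × 10^4 cells/well, treated with or without graded compound concentrations, then stimulated with LPS (100 ng/mL) for 24 h. Nitrite in the medium was measured with Griess reagent (0.1% N-1-naphthylethylenediamine dihydrochloride, 1% sulfanilamide, 5% phosphoric acid), 1:1 with supernatant for 10 min, A570. Quantified against a sodium nitrite standard. IC50 = concentration giving 50% inhibition of NO production.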

[1] = Cytotoxicity in mouse BV2 cells assessed as cell viability at 20 uM incubated for 24 hrs by MTT assay relative to untreated control; assay type: cell-based, BV-2; conditions: read-out: Activity
In short: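 BV2 cells in the LPS-stimulated NO assay (LPS 100 ng/mL, 24 h) were exposed to 20 μM compound. Viability was read by MTT assay and expressed as percent. Mean ± SD of three independent experiments.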

A549 = assay: Cytotoxicity against human A549 cells assessed as inhibition of cell growth by SRB assay; assay type: functional, cell-based
In short: (§1)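 Human tumour lines A549, SK-OV-3, SK-MEL-2 and HCT15 (from ATCC) were tested by sulforhodamine B assay. IC50 is the concentration giving 50% inhibition of cell growth. Cisplatin served as positive control.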

SK-OV-3 = assay: Cytotoxicity against human SKOV3 cells assessed as inhibition of cell growth by SRB assay; assay type: functional, cell-based; in short: as §1
SK-MEL-2 = assay: Cytotoxicity against human SK-MEL-2 cells assessed as inhibition of cell growth by SRB assay; assay type: functional, cell-based; in short: as §1
HCT-15 = assay: Cytotoxicity against human HCT15 cells assessed as inhibition of cell growth by SRB assay; assay type: functional, cell-based; in short: as §1
C6 = assay: Neuroprotective activity in rat C6 cells assessed as induction of nerve growth factor secretion at 20 uM incubated for 24 hrs by ELISA method relative to untreated control; assay type: functional
In short: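 C6 glioma cells seeded at 1 × 10^5 cells/well and cultured 24 h. They were then switched to serum-free DMEM with compound at 20 μM for a further 24 h. NGF secreted into the conditioned medium was quantified by ELISA and expressed as percent of untreated control (100%). Mean ± SD of three independent experiments.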

[2] = Cytotoxicity in rat C6 cells assessed as cell viability at 20 uM incubated for 24 hrs by MTT assay relative to untreated control; assay type: cell-based; conditions: read-out: Activity
In short: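 C6 glioma cells were seeded at 1 × 10^5 cells/well. After 24 h, medium was switched to serum-free DMEM and compounds were added at 20 μM for 24 h. Viability was read by MTT and expressed as % of untreated cells. Values are means ± SD of three independent experiments.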

IC50 (BV-2) [µM] | SMILES | viability at 24 h, 20 µM [1] [%] | IC50 (A549) [µM] | IC50 (SK-OV-3) [µM] | IC50 (SK-MEL-2) [µM] | IC50 (HCT-15) [µM] | Activity (C6) [%] | viability at 24 h, 20 µM [2] [%]
21.6 | CC1(C)CC[C@]2(C(=O)O)CC[C@]3(C)C(=CC[C@@H]4[C@@]5(C)C[C@@H](O)[C@@H](O)C(C)(C)[C@@H]5CC[C@]43C)[C@@H]2C1 | 87 | – | – | – | – | – | –
– | C=C(C)[C@@H]1CC[C@]2(C(=O)O)CC[C@]3(C)[C@H](CC[C@@H]4[C@@]5(C)CC[C@H](OC(=O)/C=C/c6ccc(O)c(O)c6)C(C)(C)[C@@H]5CC[C@]43C)[C@@H]12 | – | 9.9 | > 10 | > 10 | > 10 | 355.7 | 95
– | C=C(C)[C@@H]1CC[C@]2(CO)CC[C@]3(C)[C@H](CC[C@@H]4[C@@]5(C)CC[C@H](OC(=O)/C=C/c6ccc(O)c(O)c6)C(C)(C)[C@@H]5CC[C@]43C)[C@@H]12 | – | > 10 | 9 | 2.9 | > 10 | – | –
– | C=C(C)[C@@H]1CC[C@]2(CO)CC[C@]3(C)[C@H](CC[C@@H]4[C@@]5(C)CC[C@H](OC(=O)/C=C\c6ccc(O)c(O)c6)C(C)(C)[C@@H]5CC[C@]43C)[C@@H]12 | – | > 10 | 8.4 | 2 | > 10 | – | –
17.8 | CC1(C)CC[C@]2(C(=O)O)CC[C@]3(C)C(=CC[C@@H]4[C@@]5(C)C[C@@H](O)[C@H](O)C(C)(C)[C@@H]5CC[C@]43C)[C@@H]2C1 [MASLINIC ACID] | 30.4 | – | – | – | – | – | –
47.1 | C[C@H]1[C@H](C)CC[C@]2(C(=O)O)CC[C@]3(C)C(=CC[C@@H]4[C@@]5(C)C[C@@H](O)[C@H](O)C(C)(C)[C@@H]5CC[C@]43C)[C@H]12 [COROSOLIC ACID] | 100 | – | – | – | – | – | –
21.8 | CNC(=N)NCCC[C@H](N)C(=O)O [TILARGININE] | 114 | – | – | – | – | – | –
– | CCCCC/C=C/C(=O)CCc1ccc(O)c(OC)c1 [SHOGAOL] | – | – | – | – | – | 168.6 | 126
– | C[C@@H]1CC[C@]2(C(=O)O)CC[C@]3(C)C(=CC[C@@H]4[C@@]5(C)C[C@@H](O)[C@H](O)C(C)(C)[C@@H]5CC[C@]43C)[C@@H]2[C@]1(C)O [TOMENTIC ACID] | – | – | – | – | – | 167.4 | 100
37.1 | COc1cc(/C=C\C(=O)O[C@H]2[C@H](O)C[C@]3(C)[C@H]4CC=C5[C@H]6[C@](C(=O)O)(CC[C@@H](C)[C@@]6(C)O)CC[C@@]5(C)[C@]4(C)CC[C@H]3C2(C)C)ccc1O | 111 | – | – | – | – | – | –

SMILES | IC50 (BV-2) [µM] | viability at 24 h, 20 µM [1] [%] | IC50 (A549) [µM] | IC50 (SK-OV-3) [µM] | IC50 (SK-MEL-2) [µM] | IC50 (HCT-15) [µM] | Activity (C6) [%] | viability at 24 h, 20 µM [2] [%]
C=C(C)[C@@H]1CC[C@]2(C(=O)O)CC[C@]3(C)[C@H](CC[C@@H]4[C@@]5(C)CC[C@H](O)C(C)(C)[C@@H]5CC[C@]43C)[C@@H]12 [BETULINIC ACID] | 4.5 | 59.6 | 3.1 | > 10 | > 10 | 8.7 | 177.6 | 77.3
C=C(C)[C@@H]1CC[C@]2(C(=O)O)CC[C@]3(C)[C@H](CC[C@@H]4[C@@]5(C)C[C@@H](O)[C@H](O)C(C)(C)[C@@H]5CC[C@]43C)[C@@H]12 [ALPHITOLIC ACID] | 14.5 | 71 | – | – | – | – | – | –
C=C(C)[C@@H]1CC[C@]2(CO)CC[C@]3(C)[C@H](CC[C@@H]4[C@@]5(C)CC[C@H](O)[C@](C)(CO)[C@@H]5CC[C@]43C)[C@@H]12 [ILEKUDINOL C] | 25.5 | 88 | 5.1 | > 10 | > 10 | > 10 | – | –
C=C(C)[C@@H]1CC[C@]2(C(=O)O)CC[C@]3(C)[C@H](CC[C@@H]4[C@@]5(C)CC[C@H](OC(=O)/C=C\c6ccc(O)c(O)c6)C(C)(C)[C@@H]5CC[C@]43C)[C@@H]12 | 13.4 | 35.3 | 0.9 | 7.5 | 6.7 | 3.8 | – | –
